Results as given in ChEMBL document CHEMBL1126153, “Synthesis and biological activity of certain alkyl 5-(alkoxycarbonyl)-1H-benzimidazole-2-carbamates and related derivatives: a new class of potential antineoplastic and antifilarial agents” (J Med Chem, 1992).

How the values were obtained:
L1210 [1] = test: In vitro test against L1210 murine leukemia cell growth rate at 10 uM concentration; type: functional, Mus musculus
Outline: (§1)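 L1210 cells were grown in static suspension culture in Fischer's medium with test compound, and counted twice daily over 3 days. Growth rate is the control population doubling time (average 12 h) divided by the treated doubling time, as a % of control. The IC50 is the concentration that reduces the growth rate to 50% of control.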

Brugia pahangi [2] = test: Antifilarial activity measured against the adult worms of Brugia pahangi in jirds by subcutaneous administration; parameters: concentration or dose not given beside the values
L1210 [3] = test: Compound was tested in vitro against L1210 murine leukemia cell growth rate at a concentration of 100 uM; type: functional, Mus musculus; outline: as §1
L1210 [4] = test: Compound was tested in vitro for its inhibitory activity against L1210 murine leukemia cell growth at a concentration of 100 uM; type: functional, cell-based; conditions: Mus musculus; outline: as §1
Brugia pahangi [5] = test: Antifilarial activity measured against the adult worms of Brugia pahangi in jirds by subcutaneous administration; type: functional; parameters: concentration or dose not given beside the values
Outline: (§2)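 Jirds carrying implanted adult worms (three to five per group) were dosed once daily for 5 consecutive days, or on day 1 only where noted. Dosing was subcutaneous or oral, with drug as a solution or suspension in aqueous 1% (hydroxyethyl)cellulose plus 0.1% Tween 80. Survivors were necropsied 55 to 70 days after the first dose and searched for adult worms. Counts are given as % of control.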

L1210 [6] = test: In vitro for its inhibitory activity against L1210 murine leukemia cell growth; type: functional, cell-based; conditions: Mus musculus; outline: as §1
Brugia pahangi [7] = test: Antifilarial activity was measured against the adult worms of Brugia pahangi in jirds by oral administration at a dose of 100 mg/kg/day; type: functional; outline: as §2
Brugia pahangi [8] = test: Antifilarial activity was measured against the adult worms of Brugia pahangi in jirds by subcutaneous administration at a dose of 1.6 mg/kg/day; type: functional; outline: as §2
Brugia pahangi [9] = test: Antifilarial activity was measured against the adult worms of Brugia pahangi in jirds by subcutaneous administration at a dose of 12.5 mg/kg/day; type: functional; outline: as §2
Brugia pahangi [10] = test: Antifilarial activity was measured against the adult worms of Brugia pahangi in jirds by subcutaneous administration at a dose of 6.2 mg/kg/day; type: functional; outline: as §2
Homo sapiens [11] = organism: Homo sapiens; test: Compound was tested in vitro against human epidermoid carcinoma cell (H. Ep. 2) growth rate at a concentration of 10 uM; type: functional
Homo sapiens [12] = organism: Homo sapiens; test: Compound was tested in vitro for its inhibitory activity against human epidermoid carcinoma cell (H. Ep. 2) growth at a concentration of 10 uM; type: functional; conditions: HEp-2
Acanthocheilonema viteae = test: Antifilarial activity was measured against the adult worms of Acanthocheilonema viteae in jirds by oral administration at a dose of 100 mg/kg/5 days; type: functional; outline: as §2
Brugia pahangi [13] = test: Antifilarial activity was measured against the adult worms of Brugia pahangi in jirds by subcutaneous administration at a dose of 100 mg/kg/day; type: functional; outline: as §2
Brugia pahangi [14] = test: Antifilarial activity was measured against the adult worms of Brugia pahangi in jirds by subcutaneous administration at a dose of 50 mg/kg/day; type: functional; outline: as §2
Brugia pahangi [15] = test: Antifilarial activity was measured against the adult worms of Brugia pahangi in jirds by subcutaneous administration at a dose of 25 mg/kg/day
Brugia pahangi [16] = test: Antifilarial activity was measured against the adult worms of Brugia pahangi in jirds by subcutaneous administration at a concentration of 100 mg/kg/day

Row | IC50 (L1210 [6]) [nM] | SMILES | Control (L1210 [1]) [%] | Control (Brugia pahangi [2]) [%] | Control (Brugia pahangi [5]) [%] | other results
1 | – | COC(=O)Nc1nc2cc(C(=O)Nc3ccc(F)cc3)ccc2[nH]1 | 92 | 67 | – | –
2 | – | COC(=O)Nc1nc2cc(C(=O)N3CCOCC3)ccc2[nH]1 | – | – | – | Control (L1210 [3]): 0%; IC50 (L1210 [4]): 60000 nM
3 | 740 | COC(=O)Nc1nc2cc(C(=O)OCCC(C)CC(C)(C)C)ccc2[nH]1 (stereo unspecified) | 0 | – | 85 | –
4 | 700 | COC(=O)Nc1nc2cc(C(=O)OC(C)C)ccc2[nH]1 | 0 | 0 | – | Control (Brugia pahangi [7]): 100%; Control (Brugia pahangi [8]): 51%; Control (Brugia pahangi [9]): 0%; Control (Brugia pahangi [10]): 18%; Control (Homo sapiens [11]): 0%; IC50 (Homo sapiens [12]): 220 nM
5 | 10000 | CCNC(=O)c1ccc2[nH]c(NC(=O)OC)nc2c1 | 41 | – | – | Control (Acanthocheilonema viteae): 80%; Control (Brugia pahangi [7]): 89%; Control (Brugia pahangi [13]): 0%; Control (Brugia pahangi [14]): 0%; Control (Homo sapiens [11]): 0%; IC50 (Homo sapiens [12]): 6000 nM; Control (Brugia pahangi [15]): 0%
6 | 2200 | O=C(Nc1nc2cc(C(=O)OCC3CC3)ccc2[nH]1)OCC1CC1 | 24 | – | 72 | –
7 | – | CCOC(=O)Nc1nc2cc(C(=O)O)ccc2[nH]1 | – | – | 90 | Control (L1210 [3]): 100%
8 | 7400 | CCCOC(=O)c1ccc2[nH]c(NC(=O)OC)nc2c1 | 38 | – | – | Control (Brugia pahangi [16]): 100%
9 | – | COC(=O)Nc1nc2cc(C(=O)OCc3cccs3)ccc2[nH]1 | 93 | – | 71 | Control (Homo sapiens [11]): 0%; IC50 (Homo sapiens [12]): 2300 nM
10 | – | COC(=O)Nc1nc2cc(C(=O)N3CCN(C(=O)N(C)C)CC3)ccc2[nH]1 | – | 94 | – | –
11 | – | CCN(CC)C(=O)N1CCN(C(=O)c2ccc3[nH]c(NC(=O)OC)nc3c2)CC1 | 100 | 100 | – | –
12 | – | COC(=O)Nc1nc2cc(C(=O)OCc3ccc(F)cc3)ccc2[nH]1 | – | – | 83 | –
13 | – | COC(=O)Nc1nc2cc(C(=O)N3CCN(C)CC3)ccc2[nH]1 | 100 | – | – | Control (Brugia pahangi [16]): 101%
14 | 760 | CCOC(=O)Nc1nc2cc(C(=O)OCC)ccc2[nH]1 | 0 | – | 62 | Control (Homo sapiens [11]): 0%; IC50 (Homo sapiens [12]): 290 nM
15 | – | COC(=O)Nc1nc2cc(C(=O)N3CCNCC3)ccc2[nH]1 | – | 55 | – | –
16 | – | COC(=O)Nc1nc2cc(C(=O)N(C)C)ccc2[nH]1 | 88 | 95 | – | –
